Experimental data of several laboratories.
Compare with care: the assays were run in different laboratories.
Read-out: cell growth or viability

SMILES	cell line	technique	time	pH	IC50
CN1c2ccccc2C(=O)N2[C@H](C(=O)Nc3ccc(/C=C/C(=O)NO)cc3)Cc3c([nH]c4ccccc34)[C@@H]12	HUVEC	–	–	–	7.4 µM
Nc1nc2sc(CCCCCc3ccc(C(=O)N[C@@H](CCC(=O)O)C(=O)O)cc3)cc2c(=O)[nH]1	R2/PCFT4	–	96 h	pH 7.2	> 1 µM
CCCON(Cc1ccc(C(=O)NO)cc1)C(=O)Nc1ccccc1	HAL-01	ATP luminescence	72 h	–	6.65 µM
COc1cc(/C=C/C(=O)CC(=O)/C=C/c2ccc(O)c(OC)c2)ccc1O	HUVEC	MTT	48 h	–	10.3 µg/mL
COc1cc(Nc2nccc(-c3cnn4nc(OC)ccc34)n2)cc(C(F)(F)F)c1	HCC38	ATP luminescence	–	–	0.93 µM
Nc1nc2sc(CCCc3ccc(C(=O)N[C@@H](CCC(=O)O)C(=O)O)cc3)cc2c(=O)[nH]1	R2/PCFT4	–	96 h	pH 7.2	> 1 µM
Nc1ccn([C@@H]2O[C@H](CO)[C@@H](O)C2(F)F)c(=O)n1	HFF-1	MTT	–	–	14.4 µM
Cn1cc(-c2ccc3c(c2)ncn3-c2ccc(CC(=O)Nc3cc(C(C)(C)C)on3)cc2)cn1	NIH3T3	–	–	–	0.0344 µM
CC(C)C[C@H](NC(=O)[C@H](Cc1ccccc1)NC(=O)c1cnccn1)B(O)O	Ishikawa	ATP luminescence	–	–	0.0071 µM
O=C(N/N=C/c1cccn1CCCN1CCOCC1)Nc1cc2c(Nc3ccc(F)c(Cl)c3)ncnc2cc1O[C@H]1CCOC1	PC-3	MTT	72 h	–	6.32 µM
Cc1ccc(-c2ccc(O)cc2)c(C(=C2C=CC(=O)C=C2)c2ccc(O)cc2)c1C#Cc1ccc(O)cc1	HUVEC	MTT	48 h	–	> 50 µM
CCOc1cc(-c2nc3ccc(C)cc3[nH]2)ccc1O	C26	MTT	48 h	–	32.8 µM
C=CCNC1=C2C[C@@H](C)C[C@H](OC)[C@H](O)[C@@H](C)/C=C(\C)[C@H](OC(N)=O)[C@@H](OC)/C=C\C=C(/C)C(=O)NC(=CC1=O)C2=O	HUVEC	MTT	–	–	1.2 µM
CCN(CC)CCn1cccc1/C=N/NC(=O)Nc1cc2c(Nc3ccc(F)c(Cl)c3)ncnc2cc1O[C@H]1CCOC1	PC-3	MTT	72 h	–	0.15 µM
OCc1ccc2c(c1C#Cc1ccc(O)cc1)C(c1ccc(O)cc1)(c1ccc(O)cc1)c1cc(O)ccc1-2	HUVEC	MTT	48 h	–	> 50 µM
Nc1nc2sc(CCCCCCc3ccc(C(=O)N[C@@H](CCC(=O)O)C(=O)O)cc3)cc2c(=O)[nH]1	R2/PCFT4	–	96 h	pH 7.2	> 1 µM
